{"data": "Published values gathered from unrelated publications", "target": "Activin receptor type-1-like (ACVRL1, Homo sapiens, UniProt P37023)", "note": "Protocols differ between the studies behind these lines."}
{"Structure (SMILES)": "Cc1cnc(Nc2ccc(C(=O)N3CCC(N4CCCC4)CC3)cc2)nc1-c1cc2ccccc2s1", "assay": "binding, competition with immobilised ligand", "conditions": "1 µM", "remaining binding [%]": 100}
{"Structure (SMILES)": "O=C(NCC1CCOCC1)c1n[nH]cc1NC(=O)c1c(F)cccc1F", "assay": "binding, competition with immobilised ligand", "conditions": "1 µM", "remaining binding [%]": 94}
{"Structure (SMILES)": "C[C@@H](c1ccc(-n2cnc3c(N)ncnc32)cc1)N1CCc2nn(C)c(Cc3ccccc3)c2C1=O", "assay": "binding, competition with immobilised ligand", "conditions": "0.1 µM", "remaining binding [%]": 66}
{"Structure (SMILES)": "C=CC(=O)N1CCC(C(=O)NCC(=O)N2CCN(c3nc(-c4cnc(N)nc4C(F)F)nc(N4CCOCC4)n3)CC2)CC1", "assay": "binding, competition with immobilised ligand", "conditions": "1 µM", "remaining binding [%]": 92}
{"Structure (SMILES)": "F[C@@H]1CCN(c2nccc(-c3cnn4ncccc34)n2)C1", "assay": "binding", "conditions": "1 µM", "remaining binding [%]": 88}
{"Structure (SMILES)": "CCN1CCN(Cc2ccc(C(=O)Nc3ccc(C)c(Oc4ccc5c(c4)CC(=O)N5)c3)cc2C(F)(F)F)CC1", "assay": "binding, competition with immobilised ligand", "conditions": "1 µM", "remaining binding [%]": 100}
{"Structure (SMILES)": "COc1cnc(Nc2cccc(S(N)(=O)=O)c2)nc1N1CCN(c2ccccc2)CC1", "assay": "binding, competition with immobilised ligand", "conditions": "1 µM", "remaining binding [%]": 98}
{"Structure (SMILES)": "CS(=O)(=O)c1cc(C2(NC(=O)c3cncc4c3cnn4-c3ccc(F)cc3)CC2)ccn1", "assay": "cell-free assay, competition with immobilised ligand", "conditions": "1 µM", "remaining binding [%]": 100}
{"Structure (SMILES)": "Cc1cnn2ncc(-c3ccnc(N(C)C)n3)c2c1", "assay": "binding", "conditions": "1 µM", "remaining binding [%]": 91}
{"Structure (SMILES)": "CCOCCn1cc(C(=O)Nc2ccc(-n3nc(-c4cccnc4)cc3C(F)(F)F)cn2)ccc1=O", "assay": "cell-free assay, competition with immobilised ligand", "conditions": "1 µM", "remaining binding [%]": 100}
{"Structure (SMILES)": "N[C@@H]1CCN(c2nccc(-c3cnn4ncccc34)n2)C1", "assay": "binding", "conditions": "1 µM", "remaining binding [%]": 100}
{"Structure (SMILES)": "O=C(NCCCN1CCOCC1)c1ccc(Nc2ncc(Cl)c(-c3ccc(Cl)s3)n2)cc1", "assay": "binding, competition with immobilised ligand", "conditions": "1 µM", "remaining binding [%]": 100}
{"Structure (SMILES)": "Cc1cc(C)c(-n2ccn3nc(-c4cccnc4)cc23)cc1NC(=O)c1cc(C#N)cc(S(F)(F)(F)(F)F)c1", "assay": "binding, competition with immobilised ligand", "conditions": "0.1 µM", "remaining binding [%]": 78.9}
{"Structure (SMILES)": "CN(C)c1ncc(F)c(-c2cnn3ncccc23)n1", "assay": "binding", "conditions": "1 µM", "remaining binding [%]": 100}
{"Structure (SMILES)": "FC(F)(F)c1ccc2c(c1)nc(-c1cccnc1)n2C1CC1", "assay": "cell-free assay, competition with immobilised ligand", "conditions": "1 µM", "remaining binding [%]": 100}
{"Structure (SMILES)": "CN(C)c1nccc(-c2cnc3ncccn23)n1", "assay": "binding", "conditions": "1 µM", "remaining binding [%]": 100}
{"Structure (SMILES)": "Cc1c[nH]c2nccc(Oc3c(F)cc(Nc4cc(Cl)nc(N)n4)cc3F)c12", "assay": "cell-free assay, competition with immobilised ligand", "conditions": "0.1 µM", "remaining binding [%]": 100}
{"Structure (SMILES)": "COc1cnc(Nc2cccc(S(N)(=O)=O)c2)nc1N1CCN(c2ccccc2)C(=O)C1", "assay": "binding, competition with immobilised ligand", "conditions": "1 µM", "remaining binding [%]": 95}
{"Structure (SMILES)": "COc1cc(-c2cn(C3CCc4c(F)cccc4N(CC(F)(F)F)C3=O)nn2)ccc1-n1cnc(C)c1 (stereo not shown)", "assay": "cell-free assay, competition with immobilised ligand", "conditions": "1 µM", "remaining binding [%]": 100}
{"Structure (SMILES)": "CN(CCCC(F)(F)F)c1nccc(-c2cnn3ncccc23)n1", "assay": "binding", "conditions": "1 µM", "remaining binding [%]": 68}
{"Structure (SMILES)": "CCCCN(CCCC)C(=O)CN1C[C@@H](c2cc(OC)c3c(c2)OCO3)[C@H](C(=O)O)[C@H]1CC(C)(C)CCC", "assay": "cell-free assay, competition with immobilised ligand", "conditions": "1 µM", "remaining binding [%]": 99.4}
{"Structure (SMILES)": "O=C(NCCCN1CCOCC1)c1ccc(Nc2nccc(-c3cc4ccccc4s3)n2)cc1", "assay": "binding, competition with immobilised ligand", "conditions": "1 µM", "remaining binding [%]": 100}
